Data from ChEMBL document CHEMBL1143334, “Peri-substituted hexahydro-indolones as novel, potent and selective human EP3 receptor antagonists” (Bioorg Med Chem Lett, 2009).
Active and inactive are the calls of the source. The calls are words filed in the database; no cut-off is given here.

Molecular target: T1, Prostaglandin E2 receptor EP3 subtype (Homo sapiens, UniProt P43115)
T1 sequence (P43115 whole entry): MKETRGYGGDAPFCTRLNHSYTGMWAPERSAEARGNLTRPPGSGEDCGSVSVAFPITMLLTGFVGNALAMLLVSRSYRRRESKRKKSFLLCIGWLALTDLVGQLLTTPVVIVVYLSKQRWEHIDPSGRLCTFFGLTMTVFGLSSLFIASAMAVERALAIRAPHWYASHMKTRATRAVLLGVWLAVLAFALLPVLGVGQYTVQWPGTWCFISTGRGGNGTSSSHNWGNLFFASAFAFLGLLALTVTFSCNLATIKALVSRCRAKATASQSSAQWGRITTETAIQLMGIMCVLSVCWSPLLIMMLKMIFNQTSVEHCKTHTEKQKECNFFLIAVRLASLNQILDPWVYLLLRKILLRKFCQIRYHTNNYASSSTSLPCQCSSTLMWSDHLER
Assay: Displacement of [3H]PGE2 from human EP3 receptor
Conditions: not given
In short: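 Displacement of [3H]-PGE2 from human EP3 receptor membrane preparations was run in buffer. IC50 values come from at least three experiments each.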

SMILES | IC50
CC12CCCC(/C=C/C(=O)NS(=O)(=O)c3ccc(F)c(F)c3)=C1N(Cc1cccc(Cl)c1Cl)C(=O)C2 (stereo unspecified) | 3.4 nM
CC12CCCC(/C=C/C(=O)NS(=O)(=O)c3cc(F)c(F)cc3F)=C1N(Cc1ccc(Cl)cc1Cl)C(=O)C2 (stereo unspecified) | 3.7 nM
COC(=O)C12CCCC(/C=C/C(=O)NS(=O)(=O)c3cc(Cl)c(Cl)s3)=C1N(Cc1ccc(F)c(F)c1)C(=O)C2 (stereo unspecified) | 29.9 nM
CC12CCCC(/C=C/C(=O)NS(=O)(=O)c3cc(F)c(F)cc3F)=C1N(Cc1cccc(Cl)c1Cl)C(=O)C2 (stereo unspecified) | 4.3 nM
CC12CCCC(/C=C/C(=O)NS(=O)(=O)c3ccc(F)c(F)c3)=C1N(Cc1ccc(Cl)cc1Cl)C(=O)C2 (stereo unspecified) | 3.4 nM
CC12CCCC(/C=C/C(=O)NS(=O)(=O)c3cc(Cl)c(Cl)s3)=C1N(Cc1cccc(Cl)c1Cl)C(=O)C2 (stereo unspecified) | 4.4 nM
CC12CCCC(/C=C/C(=O)NS(=O)(=O)c3cc(Cl)cc(Cl)c3)=C1N(Cc1ccc(Cl)cc1Cl)C(=O)C2 (stereo unspecified) | 9.8 nM

Molecular target: T2, Prostaglandin E2 receptor EP3 subtype (Homo sapiens) (UniProt P43115)
T2 sequence (whole entry): T1 sequence (P43115 whole entry)
Assay: Ratio of IC50 for human EP3 receptor in presence of 10% human serum to IC50 for human EP3 receptor in buffer
Conditions: not given
In short: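 Displacement of [3H]-PGE2 from human EP3 membrane preparations was run both with 10% human serum and in buffer alone. Fold-shift is IC50 with serum divided by IC50 in buffer.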

SMILES | fold change (FC)
CC12CCCC(/C=C/C(=O)NS(=O)(=O)c3ccc(F)c(F)c3)=C1N(Cc1cccc(Cl)c1Cl)C(=O)C2 (stereo unspecified) | 7.8
CC12CCCC(/C=C/C(=O)NS(=O)(=O)c3cc(F)c(F)cc3F)=C1N(Cc1ccc(Cl)cc1Cl)C(=O)C2 (stereo unspecified) | 7
COC(=O)C12CCCC(/C=C/C(=O)NS(=O)(=O)c3cc(Cl)c(Cl)s3)=C1N(Cc1ccc(F)c(F)c1)C(=O)C2 (stereo unspecified) | 308
CC12CCCC(/C=C/C(=O)NS(=O)(=O)c3cc(F)c(F)cc3F)=C1N(Cc1cccc(Cl)c1Cl)C(=O)C2 (stereo unspecified) | 5.8
CC12CCCC(/C=C/C(=O)NS(=O)(=O)c3ccc(F)c(F)c3)=C1N(Cc1ccc(Cl)cc1Cl)C(=O)C2 (stereo unspecified) | 18
CC12CCCC(/C=C/C(=O)NS(=O)(=O)c3cc(Cl)c(Cl)s3)=C1N(Cc1cccc(Cl)c1Cl)C(=O)C2 (stereo unspecified) | 6.6
CC12CCCC(/C=C/C(=O)NS(=O)(=O)c3cc(Cl)cc(Cl)c3)=C1N(Cc1ccc(Cl)cc1Cl)C(=O)C2 (stereo unspecified) | 61.2

System: not listed separately
Assay: Metabolic stability in rat liver microsomes after 30 mins
Format: ADME, Microsome
Conditions: read-out: Stability
In short: (§1)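 Compound was incubated 30 min with liver microsomes from each species. Percent parent remaining was measured by LC/MS/MS.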

SMILES | remaining at 0.5 h
CC12CCCC(/C=C/C(=O)NS(=O)(=O)c3cc(F)c(F)cc3F)=C1N(Cc1ccc(Cl)cc1Cl)C(=O)C2 (stereo unspecified) | 37%
CC12CCCC(/C=C/C(=O)NS(=O)(=O)c3cc(F)c(F)cc3F)=C1N(Cc1cccc(Cl)c1Cl)C(=O)C2 (stereo unspecified) | 50%
CC12CCCC(/C=C/C(=O)NS(=O)(=O)c3cc(Cl)c(Cl)s3)=C1N(Cc1cccc(Cl)c1Cl)C(=O)C2 (stereo unspecified) | 69%
CC12CCCC(/C=C/C(=O)NS(=O)(=O)c3cc(Cl)cc(Cl)c3)=C1N(Cc1ccc(Cl)cc1Cl)C(=O)C2 (stereo unspecified) | 62%

System: not listed separately
Assay: Metabolic stability in human liver microsomes after 30 mins
Format: ADME, Microsome
Conditions: read-out: Stability
In short: as §1

SMILES | remaining at 0.5 h
CC12CCCC(/C=C/C(=O)NS(=O)(=O)c3cc(F)c(F)cc3F)=C1N(Cc1ccc(Cl)cc1Cl)C(=O)C2 (stereo unspecified) | 62%
CC12CCCC(/C=C/C(=O)NS(=O)(=O)c3cc(F)c(F)cc3F)=C1N(Cc1cccc(Cl)c1Cl)C(=O)C2 (stereo unspecified) | 49%
CC12CCCC(/C=C/C(=O)NS(=O)(=O)c3cc(Cl)c(Cl)s3)=C1N(Cc1cccc(Cl)c1Cl)C(=O)C2 (stereo unspecified) | 80%
CC12CCCC(/C=C/C(=O)NS(=O)(=O)c3cc(Cl)cc(Cl)c3)=C1N(Cc1ccc(Cl)cc1Cl)C(=O)C2 (stereo unspecified) | 70%

Molecular target: T3, Prostaglandin E2 receptor EP4 subtype (Homo sapiens, UniProt P35408)
Assay: Binding affinity to human EP4 receptor at 20 uM by radioligand binding assay
Conditions: not given

T3 sequence (P35408 whole entry): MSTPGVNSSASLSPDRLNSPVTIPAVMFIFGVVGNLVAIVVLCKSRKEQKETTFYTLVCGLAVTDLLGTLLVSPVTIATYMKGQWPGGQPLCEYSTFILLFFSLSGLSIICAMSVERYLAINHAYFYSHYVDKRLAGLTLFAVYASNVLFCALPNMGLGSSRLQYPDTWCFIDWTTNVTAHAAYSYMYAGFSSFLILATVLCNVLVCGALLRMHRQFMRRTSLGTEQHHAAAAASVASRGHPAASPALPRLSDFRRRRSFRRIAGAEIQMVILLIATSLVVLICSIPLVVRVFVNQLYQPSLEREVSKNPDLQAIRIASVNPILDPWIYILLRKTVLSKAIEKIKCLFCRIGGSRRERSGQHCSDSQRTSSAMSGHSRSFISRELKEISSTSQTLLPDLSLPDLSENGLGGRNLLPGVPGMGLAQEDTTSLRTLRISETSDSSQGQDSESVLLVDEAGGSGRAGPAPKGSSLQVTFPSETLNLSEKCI

SMILES | Activity
CC12CCCC(/C=C/C(=O)NS(=O)(=O)c3cc(F)c(F)cc3F)=C1N(Cc1cccc(Cl)c1Cl)C(=O)C2 (stereo unspecified) | inactive

Species on record: Homo sapiens
Assay: Selectivity of human EP1 receptor over human EP3 receptor
Conditions: not given

SMILES | Selectivity ratio
CC12CCCC(/C=C/C(=O)NS(=O)(=O)c3cc(F)c(F)cc3F)=C1N(Cc1ccc(Cl)cc1Cl)C(=O)C2 (stereo unspecified) | > 1000
CC12CCCC(/C=C/C(=O)NS(=O)(=O)c3cc(F)c(F)cc3F)=C1N(Cc1cccc(Cl)c1Cl)C(=O)C2 (stereo unspecified) | > 1000

Species on record: Homo sapiens
Assay: Selectivity of human EP2 receptor over human EP3 receptor
Conditions: not given

SMILES | Selectivity ratio
CC12CCCC(/C=C/C(=O)NS(=O)(=O)c3cc(F)c(F)cc3F)=C1N(Cc1ccc(Cl)cc1Cl)C(=O)C2 (stereo unspecified) | > 1000
CC12CCCC(/C=C/C(=O)NS(=O)(=O)c3cc(F)c(F)cc3F)=C1N(Cc1cccc(Cl)c1Cl)C(=O)C2 (stereo unspecified) | > 1000

Species on record: Homo sapiens
Assay: Selectivity of human EP4 receptor over human EP3 receptor
Conditions: not given

SMILES | Selectivity ratio
CC12CCCC(/C=C/C(=O)NS(=O)(=O)c3cc(F)c(F)cc3F)=C1N(Cc1ccc(Cl)cc1Cl)C(=O)C2 (stereo unspecified) | > 1000
CC12CCCC(/C=C/C(=O)NS(=O)(=O)c3cc(F)c(F)cc3F)=C1N(Cc1cccc(Cl)c1Cl)C(=O)C2 (stereo unspecified) | > 1000

Species on record: Homo sapiens
Assay: Selectivity of human FP receptor over human EP3 receptor
Conditions: not given

SMILES | Selectivity ratio
CC12CCCC(/C=C/C(=O)NS(=O)(=O)c3cc(F)c(F)cc3F)=C1N(Cc1ccc(Cl)cc1Cl)C(=O)C2 (stereo unspecified) | > 1000
CC12CCCC(/C=C/C(=O)NS(=O)(=O)c3cc(F)c(F)cc3F)=C1N(Cc1cccc(Cl)c1Cl)C(=O)C2 (stereo unspecified) | > 1000

Molecular target: T4, Prostaglandin E2 receptor EP1 subtype (Homo sapiens, UniProt P34995)
T4 sequence (P34995 whole entry): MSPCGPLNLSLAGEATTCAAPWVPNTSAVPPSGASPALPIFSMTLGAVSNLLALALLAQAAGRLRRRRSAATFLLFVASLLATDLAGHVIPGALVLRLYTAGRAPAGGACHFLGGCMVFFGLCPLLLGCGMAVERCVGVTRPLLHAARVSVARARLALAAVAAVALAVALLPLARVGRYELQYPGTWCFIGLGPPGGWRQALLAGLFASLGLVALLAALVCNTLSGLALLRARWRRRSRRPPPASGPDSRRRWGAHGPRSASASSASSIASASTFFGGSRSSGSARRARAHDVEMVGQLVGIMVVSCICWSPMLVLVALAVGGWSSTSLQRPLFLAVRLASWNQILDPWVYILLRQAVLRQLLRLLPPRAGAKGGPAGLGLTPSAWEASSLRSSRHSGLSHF
Assay: Binding affinity to human EP1 receptor by radioligand binding assay
Conditions: not given

SMILES | IC50
CC12CCCC(/C=C/C(=O)NS(=O)(=O)c3cc(F)c(F)cc3F)=C1N(Cc1ccc(Cl)cc1Cl)C(=O)C2 (stereo unspecified) | 11600 nM

Molecular target: T5, Prostaglandin E2 receptor EP1 subtype (Homo sapiens) (UniProt P34995)
T5 sequence (whole entry): T4 sequence (P34995 whole entry)
Assay: Binding affinity to human EP1 receptor at 20 uM by radioligand binding assay
Conditions: not given

SMILES | Activity
CC12CCCC(/C=C/C(=O)NS(=O)(=O)c3cc(F)c(F)cc3F)=C1N(Cc1cccc(Cl)c1Cl)C(=O)C2 (stereo unspecified) | inactive

Molecular target: Prostaglandin E2 receptor EP2 subtype (Homo sapiens, UniProt P43116)
Assay: Binding affinity to human EP2 receptor at 20 uM by radioligand binding assay
Conditions: not given

Chain of Prostaglandin E2 receptor EP2 subtype (P43116 whole entry): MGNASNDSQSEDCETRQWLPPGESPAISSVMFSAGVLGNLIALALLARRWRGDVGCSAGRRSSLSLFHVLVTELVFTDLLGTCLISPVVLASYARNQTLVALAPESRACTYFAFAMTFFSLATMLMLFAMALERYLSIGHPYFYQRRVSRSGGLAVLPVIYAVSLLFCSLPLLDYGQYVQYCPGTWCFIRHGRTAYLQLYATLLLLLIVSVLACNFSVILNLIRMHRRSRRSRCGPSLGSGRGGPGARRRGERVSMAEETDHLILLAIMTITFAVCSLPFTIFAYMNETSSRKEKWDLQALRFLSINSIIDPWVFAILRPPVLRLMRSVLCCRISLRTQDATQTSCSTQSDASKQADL

SMILES | Activity
CC12CCCC(/C=C/C(=O)NS(=O)(=O)c3cc(F)c(F)cc3F)=C1N(Cc1ccc(Cl)cc1Cl)C(=O)C2 (stereo unspecified) | inactive
CC12CCCC(/C=C/C(=O)NS(=O)(=O)c3cc(F)c(F)cc3F)=C1N(Cc1cccc(Cl)c1Cl)C(=O)C2 (stereo unspecified) | inactive

Molecular target: T3, Prostaglandin E2 receptor EP4 subtype
Assay: Binding affinity to human EP4 receptor by radioligand binding assay
Conditions: not given

SMILES | IC50
CC12CCCC(/C=C/C(=O)NS(=O)(=O)c3cc(F)c(F)cc3F)=C1N(Cc1ccc(Cl)cc1Cl)C(=O)C2 (stereo unspecified) | 20800 nM

Molecular target: Prostaglandin F2-alpha receptor (Homo sapiens, UniProt P43088)
Assay: Binding affinity to human FP receptor by radioligand binding assay
Conditions: not given

Chain of Prostaglandin F2-alpha receptor (P43088 whole entry): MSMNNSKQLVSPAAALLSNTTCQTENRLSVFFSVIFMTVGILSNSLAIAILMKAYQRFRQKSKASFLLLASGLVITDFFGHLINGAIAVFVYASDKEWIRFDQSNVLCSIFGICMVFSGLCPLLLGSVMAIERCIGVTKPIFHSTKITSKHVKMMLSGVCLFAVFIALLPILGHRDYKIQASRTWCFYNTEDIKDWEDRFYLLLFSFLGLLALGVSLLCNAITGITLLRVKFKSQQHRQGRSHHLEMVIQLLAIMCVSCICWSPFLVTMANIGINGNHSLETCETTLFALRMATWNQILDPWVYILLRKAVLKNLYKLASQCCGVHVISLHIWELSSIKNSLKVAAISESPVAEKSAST

SMILES | IC50
CC12CCCC(/C=C/C(=O)NS(=O)(=O)c3cc(F)c(F)cc3F)=C1N(Cc1ccc(Cl)cc1Cl)C(=O)C2 (stereo unspecified) | 7600 nM
CC12CCCC(/C=C/C(=O)NS(=O)(=O)c3cc(F)c(F)cc3F)=C1N(Cc1cccc(Cl)c1Cl)C(=O)C2 (stereo unspecified) | 7400 nM

Molecular target: T1, Prostaglandin E2 receptor EP3 subtype
Assay: Antagonist activity at human EP3 receptor expressed in CHO-K1 cells assessed as reversal of inhibition of forskolin-induced cAMP production
Format: functional, cell-based
Conditions: not given
In short: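 CHO-K1 cells stably expressing human EP3 were exposed to increasing test compound concentrations for 10 min at 37 °C, with 5 μM forskolin plus 5 nM PGE2 present. Read-out was the block of PGE2's inhibition of the forskolin-induced cAMP rise, giving IC50.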

SMILES | IC50
CC12CCCC(/C=C/C(=O)NS(=O)(=O)c3ccc(F)c(F)c3)=C1N(Cc1cccc(Cl)c1Cl)C(=O)C2 (stereo unspecified) | 3.5 nM
CC12CCCC(/C=C/C(=O)NS(=O)(=O)c3cc(F)c(F)cc3F)=C1N(Cc1cccc(Cl)c1Cl)C(=O)C2 (stereo unspecified) | 4.5 nM
CC12CCCC(/C=C/C(=O)NS(=O)(=O)c3cc(Cl)c(Cl)s3)=C1N(Cc1cccc(Cl)c1Cl)C(=O)C2 (stereo unspecified) | 1.7 nM
